# UCH37 DUB inh – blocks the human deubiquitinase UCH37 | Q9Y5K5 | purified proteasome/UCH37, Ub-AMC cleavage fluorescence | inhibition, % (no concentration beside the values) | actives 0.33% (n = 330,000);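 active means mean inhibition over replicate wells above about 20%, limit read from the data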
#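 Signal – fluorescence, ex 355 nm, em 460 nm · System – Proteasome-bound UCH37 · Input – 0.15 nM proteasome as dispensed · Timing – 30 min preincubation with enzyme, 25 min cleavage at room temperature · Read-out basis – percent inhibition of cleavage signal versus uninhibited and no-proteasome wells · Medium – Tris-HCl pH 7.4 with ATP-MgCl2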
# SENP1 inh – blocks the human SENP1 SUMO protease catalytic domain; AID 624204; recombinant SENP1 catalytic domain, CyPet-SUMO1-YPet FRET cleavage; inhibition, % at 10 µM; actives 0.21% (n = 360,000);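 active means inhibition at least 30% at 10 µM, raw YFP signal under a set limit, fluorescence ratio 0.5 to 1.5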
# Target sequence (Q9P0U3 419-644 limits assumed): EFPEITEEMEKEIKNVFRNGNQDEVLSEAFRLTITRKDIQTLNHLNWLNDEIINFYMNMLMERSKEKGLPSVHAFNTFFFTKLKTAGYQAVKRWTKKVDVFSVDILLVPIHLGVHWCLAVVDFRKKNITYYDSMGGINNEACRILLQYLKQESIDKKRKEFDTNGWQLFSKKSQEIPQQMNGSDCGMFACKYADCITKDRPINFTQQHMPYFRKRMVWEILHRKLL
#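 Test system: human SENP1 catalytic domain; medium: Tris pH 8 buffer plus EDTA, NaCl, BME, BSA, NP40, catalase; incubation: 50 min reaction at room temperature; technique: FRET, CFP and YFP emission; controls: no-enzyme low control and enzyme-plus-DMSO high control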
# ATG4B inhibitor – blocks human ATG4B protease cleavage of LC3 substrate; Q9Y4P1; ATG4B cleavage of LC3-PLA2, NBD-HPC fluorescence, 1 h; inhibition, % at 8.33 µM; actives 0.51% (n = 340,000); AID 504462; in the data active means inhibition above about 40%
# Target sequence (Q9Y4P1 whole entry, looked up): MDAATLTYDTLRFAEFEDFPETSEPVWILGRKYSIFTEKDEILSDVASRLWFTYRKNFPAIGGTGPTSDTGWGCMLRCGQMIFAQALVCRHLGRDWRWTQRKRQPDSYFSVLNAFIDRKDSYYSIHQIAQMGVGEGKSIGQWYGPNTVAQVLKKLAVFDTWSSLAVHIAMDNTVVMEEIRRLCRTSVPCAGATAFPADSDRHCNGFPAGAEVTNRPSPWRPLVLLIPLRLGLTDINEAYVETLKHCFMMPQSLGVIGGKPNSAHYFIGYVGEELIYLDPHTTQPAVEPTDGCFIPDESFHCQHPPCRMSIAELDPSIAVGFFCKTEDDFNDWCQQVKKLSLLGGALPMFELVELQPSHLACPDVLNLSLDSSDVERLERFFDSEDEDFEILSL
# NadD block – NadD (S. aureus) enzyme inhibition | purified NadD enzyme, colorimetric absorbance read-out | inhibition, % at 20 µM | actives 0.78% (n = 360,000); in the data active means inhibition above about 26%
# GRIN3A LBD mod – modulates the human NR3A ligand-binding domain. NR3A LBD differential scanning fluorimetry, Tm shift; 0% = protein alone, 100% = glycine-bound protein. Tm shift relative to glycine control, % at 25 µM. actives 2.5% (n = 340,000);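 active means melting temperature shift of at least 10% of the positive control shift, at one fixed dose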
# Hits are given with their value; i = inactive; nt = no result given. Most compounds without a hit are left out; they make up all but 3.6% or so of the library.
SMILES,UCH37 DUB inh,SENP1 inh,ATG4B inhibitor,NadD block,GRIN3A LBD mod
N#Cc1c(N=Cc2cccnc2)sc2c1CCCC2,i,nt,nt,nt,nt
Cc1noc(C)c1COC(=O)CCc1nc2ccccc2c(=O)[nH]1,i,i,i,i,21
CCCCn1c(CN(Cc2ccccc2)Cc2ccccc2)nc2c1c(=O)n(C)c(=O)n2C,i,i,i,i,25
CNC(=O)N(O)C1N(N=Cc2ccc(SC)cc2)C(=S)SC1(C)C (stereo not given),i,nt,nt,nt,nt
Cc1cc2oc(=O)cc(Cn3ncc(Cl)c(Cl)c3=O)c2cc1Cl,i,i,i,27,i
CCc1ccc(NC(=S)NC(=O)c2c(-c3ccccc3Cl)noc2C)cc1,i,i,i,i,i
N#CC(C(=O)Nc1ccc(Cl)c(Cl)c1)=C1Nc2ccccc2N1,i,i,i,i,i
O=C(Nc1cccc(-c2nc3ccccc3s2)c1)C1=COCCO1,i,i,i,i,i
Cc1cc(C)cc(N(CC(=O)NCc2ccco2)C(=O)CCC(=O)Nc2ccccn2)c1,i,i,i,i,17.4
O=C(O)CSc1ccc(NC(=O)Nc2ccccc2F)cc1,i,i,i,i,10
Nc1ccc(-c2nc3ccc([N+](=O)[O-])cc3[nH]2)cc1,i,49.3,i,i,25.4
COc1cc2c(cc1NC(=O)/C=C/c1ccccc1)oc1ccccc12,i,i,i,i,20
Cc1ccc(/C=C2\SC(=S)N(Cc3ccccc3)C2=O)o1,i,i,i,i,i
NC(=NO)c1ccc(Oc2ccccc2Cl)c([N+](=O)[O-])c1,i,nt,nt,nt,nt
O=C1CC(C(=O)Nc2ccc(Cl)cc2)S/C(=N\N=Cc2ccco2)N1 (stereo not given),i,nt,nt,nt,nt
COc1ccc(CN2CCN(C(c3ccc(F)cc3)c3ccc(F)cc3)CC2)c(OC)c1OC,i,i,i,i,13
O=[N+]([O-])c1ccc(Cl)cc1N/N=C/c1ccncc1,nt,i,i,i,i
COc1ccccc1NC1=C(Cl)C(=O)OC1OC(=O)c1ccco1 (stereo not given),i,i,i,i,i
CC(=O)/C=C\c1cn(-c2ncc(C(F)(F)F)cc2Cl)c2ccccc12,i,i,i,i,13.6
Cn1c(O)c(N=NC(=S)Nc2ccccc2F)c2cc(S(=O)(=O)N3CCOCC3)ccc21,i,i,i,i,i
CCNc1nc(NC(C)C)nc(Oc2ccc(C=NO)cc2)n1,i,nt,nt,nt,nt
Cc1cc(C)c(C)c(S(=O)(=O)N2CCC(C(=O)Nc3ccc(S(=O)(=O)N4CCOCC4)cc3)CC2)c1C,i,i,i,i,19
O=[N+]([O-])c1ccc(-c2cnc(SCc3ccccc3Cl)[nH]2)cc1,i,i,i,i,13
O=C(Nc1ccc(Cl)cc1)c1cc2c(cc1O)[nH]c1ccccc12,i,i,i,i,32
CC(=O)N1CCN(C2c3cccc4cccc(c34)C2NS(=O)(=O)c2ccccc2)CC1 (stereo not given),i,i,i,i,i
SMILES,UCH37 DUB inh,SENP1 inh,ATG4B inhibitor,NadD block,GRIN3A LBD mod
COCc1nc(-c2ccc(-c3ccc(OC)cc3)nc2OC)no1,i,i,i,i,30.9
CC(C)C(NC(=O)COc1ccc2ccccc2c1)C(=O)NN=C/C=C/c1ccccc1 (stereo not given),i,nt,nt,nt,nt
O=C(/C=C/c1ccc(Cl)c([N+](=O)[O-])c1)Nc1ccc(N2CCCC2)c(Cl)c1,i,i,i,i,17.4
CCOc1cccc(C=NNC(=O)CC2C(=O)NN=C2C)c1O (stereo not given),i,nt,nt,nt,nt
CC(=O)c1sc(NN=C2CC3CCC2(C)C3(C)C)nc1C (stereo not given),i,nt,nt,nt,nt
CN(C)/C=C(\C#N)C(=O)NN=Cc1ccc(Cl)cc1,i,nt,nt,nt,nt
Cc1nc(-c2cccc(NC(=O)c3ccc(-n4cccn4)cc3)c2)cs1,i,i,i,i,15.9
COCc1cc(/C=N\NC(=O)Cc2ccc(Cl)cc2)ccc1OC,nt,i,i,i,i
CC(=NNC(=O)c1nn(C)c(C)c1Br)c1ccc(NC(=O)C2CCCC2)cc1,i,nt,nt,nt,nt
O=[N+]([O-])c1ccc(/C=N/Nc2ccnc3cc(Cl)ccc23)o1,nt,i,i,i,17
CC(=NNC(=O)c1nnn(-c2nonc2N)c1CN1CCC(C)CC1)c1cccc(Br)c1,i,nt,nt,nt,nt
Cc1cc(C(=O)Nc2cccc(O)c2)c(C)o1,i,i,i,i,17
CC(=O)Nc1ccc(Nc2ccc([N+](=O)[O-])cn2)cc1,i,i,i,i,11
CCC(=O)Oc1c(S(=O)(=O)c2ccc(C)cc2)c(C)nn1C(C)(C)C,i,i,i,i,15
COc1ccc(-n2c(C)cc(C=NNc3nnc(C)n3N)c2C)cc1,i,nt,nt,nt,nt
N#Cc1c(NC(=O)CSc2ncccn2)oc(-c2ccccc2)c1-c1ccccc1,i,i,i,i,i
O=C(CN1CCN(Cc2ccccc2)CC1)NN=Cc1cccnc1,i,nt,nt,nt,nt
CCN(CC)S(=O)(=O)c1ccc(NN=Cc2cc(OC)ccc2O)nc1,i,nt,nt,nt,nt
O=C(Oc1cccc2ccccc12)c1cc(Cl)nc2ccccc12,i,i,i,i,14
COc1ccc(/C=N/NC(=O)c2ccncc2)cc1CN1CCOCC1,nt,i,i,i,12
Nc1nonc1-n1nnc(C(=O)NN=C/C=C/c2ccccc2)c1CSC1=NCCS1,i,nt,nt,nt,nt
CCOc1cccc(-c2c(C(=O)NN=Cc3cccnc3)nnn2-c2nonc2N)c1,i,nt,nt,nt,nt
Cc1[nH]c2ccccc2c1C(=O)CSc1nc2ccccc2[nH]1,i,i,i,i,19
COc1ccc(C=NS(=O)(=O)c2cccs2)cc1,i,nt,nt,nt,nt
C[C@@H]1NC(=O)c2cc([N+](=O)[O-])cc(I)c2OCC[C@@H](C(N)=O)NC(=O)[C@H](CCCCN)NC1=O,i,i,i,i,i
SMILES,UCH37 DUB inh,SENP1 inh,ATG4B inhibitor,NadD block,GRIN3A LBD mod
COc1ccc(S(=O)(=O)Nc2cccc3c2O[C@H](CN(C)S(=O)(=O)c2ccc(F)cc2)[C@H](C)CN([C@H](C)CO)C3=O)cc1,i,i,i,i,10.4
c1cncc(-c2cn(C[C@H]3CC[C@@H]([C@@H]4CC[C@H](Cn5cc(-c6cccnc6)nn5)O4)O3)nn2)c1,25,i,i,i,i
O=C(N/N=C/c1cc([N+](=O)[O-])ccc1O)c1c[nH]c2ccccc12,nt,i,i,i,27.2
CCN(Cc1ccncc1)C(=O)c1cc(COc2c(F)cccc2F)on1,i,i,i,i,32.2
Cc1ccc(CNC(=O)Cn2c(=O)n(CC(=O)N3CCCCC3)c(=O)c3sccc32)cc1,i,i,i,i,i
COc1nnc(-c2ccc(C(=O)N3C[C@@H]4C[C@H](C3)c3cccc(=O)n3C4)cc2)c2ccccc12,i,i,i,i,i
O=C(CC12CC3CC(CC(C3)C1)C2)NN=Cc1ccncc1,i,nt,nt,nt,nt
CC(=O)ON=C(N)Cc1ccc(-c2csnn2)cc1,i,nt,nt,nt,nt
O=C(CNC(=O)/C(=C\c1ccc(F)cc1)NC(=O)c1ccccc1)OCc1ccccc1,27.5,i,i,i,i

# Source: PubChem
